Measured values as given in ChEMBL document CHEMBL2021917, “Isoquinoline derivatives as potent CRTH2 receptor antagonists: synthesis and SAR” (Bioorg Med Chem Lett, 2012).

How the values were obtained:
[1] = molecular target: T1, Prostaglandin D2 receptor 2 (Homo sapiens, UniProt Q9Y5Y4); assay: Displacement of 3H-PGD2 from human CRTH2 receptor expressed in CHO cells; type: cell-based
T1 sequence (Q9Y5Y4 whole entry): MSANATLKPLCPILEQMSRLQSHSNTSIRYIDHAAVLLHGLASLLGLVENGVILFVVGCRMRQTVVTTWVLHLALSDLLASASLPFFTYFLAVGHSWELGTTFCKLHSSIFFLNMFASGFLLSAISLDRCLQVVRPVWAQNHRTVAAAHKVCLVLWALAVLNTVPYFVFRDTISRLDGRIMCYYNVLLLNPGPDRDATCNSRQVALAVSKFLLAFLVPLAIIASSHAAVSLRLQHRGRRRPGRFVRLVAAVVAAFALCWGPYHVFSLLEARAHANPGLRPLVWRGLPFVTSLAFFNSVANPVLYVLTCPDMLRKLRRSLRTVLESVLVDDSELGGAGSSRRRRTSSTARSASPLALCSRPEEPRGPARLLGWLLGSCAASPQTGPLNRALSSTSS
Summary of the method: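 Radioligand binding with ³H-PGD₂ on CHO cells stably transfected with human CRTH2. IC50 taken from full 10-point, half-log concentration–response curves, as means of at least two independent experiments.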

[2] = molecular target: T1, Prostaglandin D2 receptor 2; assay: Antagonist activity at human CRTH2 receptor expressed in human KB8 cells assessed as inhibition of PGD2-induced increase in intracellular Ca2+ concentration; type: functional, cell-based
Summary of the method: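 Cells then washed and resuspended in HBSS with 10 mM HEPES pH 7.3 and 1 mM CaCl2 at 2 × 10⁵ cells/100 µl. PGD2-driven Ca²⁺ flux measured.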

[3] = molecular target: T2, Prostaglandin G/H synthase 2 (Homo sapiens, UniProt P35354); assay: Inhibition of COX-2
T2 sequence (P35354 whole entry): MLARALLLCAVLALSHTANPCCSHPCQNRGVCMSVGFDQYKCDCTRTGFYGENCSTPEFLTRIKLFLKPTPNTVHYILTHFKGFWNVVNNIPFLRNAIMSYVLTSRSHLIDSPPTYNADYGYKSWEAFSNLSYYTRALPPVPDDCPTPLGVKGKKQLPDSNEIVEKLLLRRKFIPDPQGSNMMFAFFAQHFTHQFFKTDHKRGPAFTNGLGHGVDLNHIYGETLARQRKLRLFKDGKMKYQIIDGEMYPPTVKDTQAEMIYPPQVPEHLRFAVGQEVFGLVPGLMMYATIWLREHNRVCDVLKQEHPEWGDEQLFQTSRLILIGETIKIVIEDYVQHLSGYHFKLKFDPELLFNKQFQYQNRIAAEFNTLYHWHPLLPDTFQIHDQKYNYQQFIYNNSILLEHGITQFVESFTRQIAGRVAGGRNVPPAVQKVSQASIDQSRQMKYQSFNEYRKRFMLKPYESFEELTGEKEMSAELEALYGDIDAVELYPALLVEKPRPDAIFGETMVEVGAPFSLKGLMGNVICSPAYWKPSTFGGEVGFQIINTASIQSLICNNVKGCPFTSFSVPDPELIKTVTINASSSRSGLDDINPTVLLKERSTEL
Summary of the method: (§1)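 Enzyme inhibition assays for COX-1 and COX-2 run by a contract profiling service following the provider's procedures.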

[4] = molecular target: Prostaglandin G/H synthase 1 (Homo sapiens, UniProt P23219); assay: Inhibition of COX-1; summary of the method: as §1
Sequence of Prostaglandin G/H synthase 1 (P23219 whole entry): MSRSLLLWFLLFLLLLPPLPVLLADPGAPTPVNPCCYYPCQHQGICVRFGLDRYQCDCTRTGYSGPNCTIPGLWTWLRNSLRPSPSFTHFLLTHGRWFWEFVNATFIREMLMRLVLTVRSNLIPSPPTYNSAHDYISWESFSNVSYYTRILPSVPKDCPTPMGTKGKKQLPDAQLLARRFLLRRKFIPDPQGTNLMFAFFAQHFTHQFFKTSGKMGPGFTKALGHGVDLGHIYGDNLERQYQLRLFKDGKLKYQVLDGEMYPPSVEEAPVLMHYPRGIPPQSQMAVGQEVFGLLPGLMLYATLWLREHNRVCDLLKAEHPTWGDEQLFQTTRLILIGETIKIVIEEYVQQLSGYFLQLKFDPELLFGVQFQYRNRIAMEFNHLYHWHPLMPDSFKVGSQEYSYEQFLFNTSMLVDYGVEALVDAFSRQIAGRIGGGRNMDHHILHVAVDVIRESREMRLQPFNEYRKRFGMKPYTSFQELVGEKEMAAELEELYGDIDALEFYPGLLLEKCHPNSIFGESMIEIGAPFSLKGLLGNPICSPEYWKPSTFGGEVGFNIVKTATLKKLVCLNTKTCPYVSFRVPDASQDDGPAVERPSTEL

[5] = molecular target: T3, Prostaglandin D2 receptor (Homo sapiens, UniProt Q13258); assay: Inhibition of DP1 prostanoid receptor
T3 sequence (Q13258 whole entry): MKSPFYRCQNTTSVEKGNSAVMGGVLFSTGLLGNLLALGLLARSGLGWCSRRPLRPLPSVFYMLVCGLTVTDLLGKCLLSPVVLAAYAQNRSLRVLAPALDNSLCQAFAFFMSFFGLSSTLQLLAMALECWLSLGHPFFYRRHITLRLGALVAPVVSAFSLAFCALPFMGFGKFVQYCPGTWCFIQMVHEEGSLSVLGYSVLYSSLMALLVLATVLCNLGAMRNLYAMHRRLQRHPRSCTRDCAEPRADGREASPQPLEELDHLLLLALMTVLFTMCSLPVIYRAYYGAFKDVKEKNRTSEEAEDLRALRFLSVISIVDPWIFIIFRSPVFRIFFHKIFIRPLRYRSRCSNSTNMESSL
Summary of the method: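 DP1 binding assay run by a contract profiling service following the provider's procedures.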

SMILES	IC50 [1] [nM]	further results
CC(=O)Nc1ccc(C(=O)c2ncc(CC(=O)O)c3ccccc23)cc1	330	
O=C(O)Cc1cnc(C(=O)c2ccc(NC(=O)c3ccccc3)cc2)c2ccccc12	7.9	IC50 [2]: 42 nM
O=C(O)Cc1cnc(C(=O)c2ccc(NC(=O)C3CCCCC3)cc2)c2ccccc12	14	
O=C(O)Cc1cnc(C(=O)c2ccc(NC(=O)c3ccc4ccccc4c3)cc2)c2ccccc12	4	
O=C(O)Cc1cnc(C(=O)c2ccc(NC(=O)c3cc4ccccc4[nH]3)cc2)c2ccccc12	3.2	
O=C(O)Cc1cnc(C(=O)c2ccc(NC(=O)c3ccncc3)cc2)c2ccccc12	83	
O=C(O)Cc1cnc(C(=O)c2ccc(NC(=O)c3ncccn3)cc2)c2ccccc12	290	IC50 [2]: 550 nM
O=C(O)Cc1cnc(C(=O)c2ccc(NC(=O)c3cccc(Cl)c3)cc2)c2ccccc12	3.2	
O=C(O)Cc1cnc(C(=O)c2ccc(NC(=O)c3ccc(Cl)cc3)cc2)c2ccccc12	3.4	
O=C(O)Cc1cnc(C(=O)c2ccc(NC(=O)c3ccccc3Cl)cc2)c2ccccc12	45	
O=C(O)Cc1cnc(C(=O)c2ccc(NC(=O)c3ccc(C(F)(F)F)cc3)cc2)c2ccccc12	4.9	IC50 [2]: 15 nM
COc1ccc(C(=O)Nc2ccc(C(=O)c3ncc(CC(=O)O)c4ccccc34)cc2)cc1	7.3	
O=C(O)Cc1cnc(C(=O)c2ccc(NC(=O)c3ccc(Cl)c(Cl)c3)cc2)c2ccccc12	19	IC50 [3]: > 10000 nM; IC50 [4]: > 10000 nM; IC50 [5]: > 1000 nM
O=C(O)Cc1cnc(C(=O)c2ccc(NC(=O)CCc3ccc(Cl)c(Cl)c3)cc2)c2ccccc12	13	
O=C(O)Cc1cnc(C(=O)c2ccc(NC(=O)/C=C/c3ccc(Cl)c(Cl)c3)cc2)c2ccccc12	4	IC50 [2]: 17 nM
CN(C(=O)c1ccc(Cl)c(Cl)c1)c1ccc(C(=O)c2ncc(CC(=O)O)c3ccccc23)cc1	210	
O=C(O)Cc1cnc(C(=O)c2ccc(NCc3ccc(Cl)c(Cl)c3)cc2)c2ccccc12	6.1	
O=C(O)Cc1cnc(C(=O)c2ccc(NS(=O)(=O)c3ccc(Cl)c(Cl)c3)cc2)c2ccccc12	340	
O=C(O)Cc1cnc(C(=O)c2ccc(OCc3ccc(Cl)c(Cl)c3)cc2)c2ccccc12	38	IC50 [2]: 180 nM
O=C(O)Cc1cnc(C(=O)c2ccc(C(=O)Nc3ccc(Cl)c(Cl)c3)cc2)c2ccccc12	10	
O=C(O)Cc1cnc(C(=O)c2ccc(C(=O)NCCc3ccc(Cl)cc3)cc2)c2ccccc12	7.8	
CC(C)(C(=O)O)c1cnc(C(=O)c2ccc(C(=O)NCCc3ccc(Cl)cc3)cc2)c2ccccc12	200	
O=C(O)COc1cnc(C(=O)c2ccc(C(=O)NCCc3ccc(Cl)cc3)cc2)c2ccccc12	25	
